Measurements: ChEMBL document CHEMBL3994592, “Antimicrobial Oligophenalenone Dimers from the Soil Fungus Talaromyces stipitatus” (J Nat Prod, 2016)
Converted amounts (≈) assume the structure as drawn.

Tests used:
[1] = tested on: Staphylococcus aureus; test: Antibacterial activity against Staphylococcus aureus ATCC 6538 after 24 hrs; format: functional; details: ATCC 6538, 24 h
Outline: (§1)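 Broth microdilution in LB. Precultures were grown 24 h at 37 °C in 10 mL LB and diluted 1/1000 (OD600 0.01) into 96-well plates. Two-fold serial dilutions were made from 10 mg/mL stocks, 2 µL per 200 µL medium. Plates were incubated 24 h at 37 °C and OD read at 595 nm. MIC is the concentration giving a 90% decrease versus DMSO-only control, obtained by curve fitting.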

[2] = tested on: Staphylococcus haemolyticus; test: Antibacterial activity against Staphylococcus haemolyticus MNHN26 after 24 hrs; format: functional; details: MNHN26, 24 h; outline: as §1
[3] = tested on: Enterococcus faecalis; test: Antibacterial activity against Enterococcus faecalis CIP 103014 after 24 hrs; format: functional; details: CIP 103014, 24 h; outline: as §1
[4] = tested on: Escherichia coli; test: Antibacterial activity against Escherichia coli ATCC 8739 after 24 hrs; format: functional; details: ATCC 8739, ATCC 8739, 24 h; outline: as §1
[5] = tested on: HeLa; test: Cytotoxicity against human HeLa cells assessed as reduction in cell viability by MTT assay; format: functional, cell-based
Outline: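 HeLa cells were seeded at 2500 cells/well, incubated overnight, then exposed in exponential growth to a range of concentrations for four doubling times. Viability was measured by MTT, 4 h at 37 °C, with formazan read at 560 nm. Concentration inhibiting growth by 50% versus untreated controls was taken from dose-survival curves. At least three independent experiments, each in duplicate; cisplatin served as control.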

Row | SMILES | MIC90 [1] [µg/mL] | MIC90 [2] [µg/mL] | MIC90 [3] [µg/mL] | MIC [4] [µg/mL] | IC50 [5] [µM]
1 | CC(=O)O[C@H]1[C@@H]2C(=O)c3c(C)cc(O)c4c3[C@@]1(COC4=O)C1=C2c2c(C)cc(O)c3c2[C@@](O)(COC3=O)C1=O | 29.3 (≈ 55 µM) | > 30 | > 30 | > 100 | > 100
2 | CO[C@@]12c3c(C)cc(O)c4c3C(=C(O)[C@@H]1[C@]13COC(=O)c5c(O)cc(C)c(c51)C(=O)[C@H]2[C@@H]3OC(C)=O)C=NC4=O | 5 (≈ 9.17 µM) | 20.4 (≈ 37.4 µM) | > 30 | > 100 | 49.5
3 | CC(=O)O[C@H]1[C@@H]2C(=O)c3c(C)cc(O)c4c3[C@@]1(COC4=O)c1c(O)c(C=O)c3cc(O)cc(C)c3c12 | > 50 | > 50 | > 50 | > 100 | > 50
4 | CO[C@H]1OC(=O)c2c(O)cc(C)c3c4c(c(O)c1c23)[C@]12COC(=O)c3c(O)cc(C)c(c31)C(=O)[C@H]4[C@@H]2OC(C)=O | 15.6 (≈ 28.5 µM) | > 30 | > 30 | > 100 | > 50
5 | CC(=O)O[C@H]1[C@@H]2C(=O)c3c(C)cc(O)c4c3[C@@]1(COC4=O)c1c(O)c3c4c(c(O)cc(C)c4c12)C(=O)OC3 | 5.2 (≈ 10.1 µM) | 9.5 (≈ 18.4 µM) | 2.4 (≈ 4.65 µM) | > 100 | –
6 | CN(C)[C@@H]1C(O)=C(C(N)=O)C(=O)[C@@]2(O)C(O)=C3C(=O)c4c(O)cccc4[C@@](C)(O)[C@H]3C[C@@H]12 [TETRACYCLINE] | 0.05 (≈ 0.113 µM) | 29.5 (≈ 66.4 µM) | 0.4 (≈ 0.9 µM) | – | –
